How the values were obtained:
[1] = Cytotoxicity in human Huh7.5 cells assessed as reduction in cell viability incubated for 96 hrs by MTT assay; format: cell-based
How it was run: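 Huh7.5 cells seeded 24 h before compound addition. Viability read by MTT at 96 h. Eight-step 1:5 serial dilutions in triplicate; CC50 by Reed & Muench; three independent experiments.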

Hepatitis C virus [2] = test: Antiviral activity against HCV J6/JFH/JC1 infected in human Huh7.5 cells incubated for 72 hrs by In-Cell Western assay; format: functional, organism-based, Hepacivirus hominis; details: J6/JFH/JC1, Huh7.5, 72 h
How it was run: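 Huh7.5 cells infected with HCVcc (MOI 0.1) and treated with compound at the same time for 72 h. Cells fixed with PFA, permeabilized, then stained for HCV Core and GAPDH with IR-dye secondaries. Core signal normalized to GAPDH. Eight-step 1:5 dilutions in triplicate; EC50 by Reed & Muench; mean of three experiments.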

[3] = Selectivity index, ratio of CC50 for cytotoxicity in human Huh7.5 cells assessed as reduction in cell viability incubated for 96 hrs by MTT assay to EC50 for antiviral activity against HCV J6/JFH/JC1 infected in human Huh7.5 cells incubated for 72 hrs by In-Cell Western assay; format: toxicity, cell-based; details: read-out: Ratio CC50/EC50
How it was run: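 HCVcc (MOI=0.1) infected Huh7.5 cells co-treated with eight-step 1:5 serial dilutions, triplicate wells. After 72 h, fixed, permeabilized, and stained for HCV Core and GAPDH with IR-dye secondaries. Core normalized to GAPDH. CC50 came from MTT at 96 h in uninfected Huh7.5 cells. EC50/CC50 were derived by Reed & Muench, mean ± SD of three independent experiments.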

Hepatitis C virus [4] = test: Antiviral activity against HCV J6/JFH/JC1 infected in human Huh7.5 cells assessed as reduction in viral RNA levels incubated for 72 hrs by qRT-PCR analysis; format: functional, organism-based, Hepacivirus hominis; details: for EC50: J6/JFH/JC1, Huh7.5, 72 h
How it was run: (§1)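 Huh7.5 cells seeded 24 h, then infected with wild-type (or mutant) HCV with compound added at the same time. Incubated 72 h. Intracellular HCV RNA measured by qRT-PCR, 2^-ΔCt method, normalized to GAPDH. Eight-step 1:5 serial dilutions in triplicate; EC50 by Reed & Muench; three independent experiments.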

Hepatitis C virus [5] = test: Antiviral activity against HCV expressing NS5B S282T mutant by qRT-PCR analysis based by Reed-Muench method; format: functional, organism-based, Hepacivirus hominis
How it was run: (§2)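 Huh7.5 cells seeded at 3×10^4/cm², infected 24 h later with wild-type or mutant HCV stock while compound or solvent was added at the same time. Intracellular HCV RNA measured by qRT-PCR at 72 h, normalised to GAPDH, 2^-ΔCT method. EC50 by Reed & Muench from eight-step 1:5 serial dilutions, triplicate wells.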

Hepatitis C virus [6] = test: Antiviral activity against wild type HCV by qRT-PCR analysis based by Reed-Muench method; format: functional, organism-based, Hepacivirus hominis; how it was run: as §1
[7] = Selectivity index, ratio of CC50 for cytotoxicity in human Huh7.5 cells assessed as reduction in cell viability incubated for 96 hrs by MTT assay to EC50 antiviral activity against HCV J6/JFH/JC1 infected in human Huh7.5 cells assessed as reduction in viral RNA levels incubated for 72 hrs by qRT-PCR analysis; format: toxicity, cell-based; details: read-out: Ratio CC50/EC50
How it was run: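 Selectivity index = CC50/EC50. CC50: Huh7.5 cells seeded at 3×10^4/cm², medium with compound added at 24 h, MTT read at 96 h. EC50: HCVcc-infected Huh7.5 cells treated for 72 h, HCV RNA by qRT-PCR normalised to GAPDH. Serial 1:5 dilutions in eight steps, Reed & Muench calculation, means ± SD of three independent experiments.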

[8] = Cytotoxicity in African green monkey Vero E6 cells assessed as reduction in cell viability; format: cell-based, Vero C1008; details: chlorocebus sabaeus
[9] = Selectivity index, ratio of CC50 for cytotoxicity in African green monkey Vero E6 cells to EC50 for Antiviral activity against Zika virus infected in Vero E6 cells; format: toxicity, cell-based, Vero C1008; details: read-out: Ratio CC50/EC50
[10] = Cytotoxicity in African green monkey Vero cells assessed as reduction in cell viability; format: cell-based; details: chlorocebus sabaeus
Coxsackievirus B3 = test: Antiviral activity against Coxsackievirus B3 infected in Vero cells assessed as reduction in virus-induced cytopathic effect incubated for 48 hrs by Reed-Muench method; format: functional, organism-based; details: Enterovirus B
[11] = Selectivity index, ratio of CC50 for cytotoxicity in African green monkey Vero cells to EC50 for Antiviral activity against Coxsackievirus B3 infected in Vero cells; format: toxicity, cell-based; details: read-out: Ratio CC50/EC50
Hepatitis C virus [12] = test: Antiviral activity against HCV expressing NS3 D168V mutant by qRT-PCR analysis based by Reed-Muench method; format: functional, organism-based, Hepacivirus hominis; how it was run: as §2
[13] = Oral bioavailability in Sprague-Dawley rat 15 mg/kg measured after 0.25 to 72 hrs by LC-MS/MS analysis; format: ADME, organism-based; details: in vivo

| SMILES | CC50 at 96 h [1] [µM] | EC50 (Hepatitis C virus [2]) [µM] | selectivity ratio [3] | other results |
| --- | --- | --- | --- | --- |
| CN(C)CCN(C)c1ccc(C#N)c(CN2CCNCC2)c1 | > 200 | 35 | > 5 | – |
| Cc1ccc(NCc2cc(N3CCNCC3)ccc2C#N)cc1 | 18.8 | – | – | EC50 (Hepatitis C virus [4]): 1.68 µM |
| CN1CCN(c2ccc(C#N)c(CNc3ccc(Cl)cc3)c2)CC1 | 18.3 | – | – | EC50 (Hepatitis C virus [4]): 0.42 µM |
| CN(C)CCCN(C)c1ccc(C#N)c(CN2CCN(c3ccc(Cl)cc3)CC2)c1 | 15.6 | 0.423 | 36 | – |
| CNCCN(C)c1ccc(C#N)c(CN2CCN(c3ccc(Cl)cc3)CC2)c1 | 15.8 | 0.289 | 54 | – |
| CN(C)CCN(C)c1ccc(C#N)c(CN2CCN(c3ccc(Cl)nc3)CC2)c1 | 52.6 | 2.51 | 21 | – |
| CCC(=O)N(C)CCN(C)c1ccc(C#N)c(CN2CCN(c3ccc(Cl)cc3)CC2)c1 | 40 | 7.29 | 5 | – |
| CC(C)OC(=O)[C@H](C)N[P@](=O)(OC[C@H]1O[C@@H](n2ccc(=O)[nH]c2=O)[C@](C)(F)[C@@H]1O)Oc1ccccc1 [SOFOSBUVIR] | > 200 | 0.104 | > 1920 | EC50 (Hepatitis C virus [4]): 0.046 µM; EC50 (Hepatitis C virus [5]): 0.148 µM; EC50 (Hepatitis C virus [6]): 0.0294 µM; selectivity ratio [7]: > 4350 |
| COc1ccc(N2CCN(Cc3cc(N(C)CCN(C)C)ccc3C#N)CC2)cc1 | 45.5 | 1.44 | 31 | – |
| CN(C)CCN(C)c1cccc(CN2CCN(c3ccc(Cl)cc3)CC2)c1 | 13.6 | 0.936 | 14 | – |
| CN(C)CCN(C)c1ccc(C#N)c(CN2CCN(c3ccc(Cl)cc3[N+](=O)[O-])CC2)c1 | 12.5 | 0.217 | 57 | – |
| Cc1ccc(NCc2cc(N3CCOCC3)ccc2C#N)cc1 | 133 | – | – | EC50 (Hepatitis C virus [4]): > 66.7 µM |
| CN1CCCN(c2ccc(C#N)c(CN3CCN(c4ccc(Cl)cc4)CC3)c2)CC1 | 12.5 | 0.153 | 81 | – |
| NC(=O)c1ncn([C@@H]2O[C@H](CO)[C@@H](O)[C@H]2O)n1 [RIBAVIRIN] | – | – | – | CC50 [8]: > 200 µM; selectivity ratio [9]: > 6 |
| CCN1CCCC1CNc1ccc(C#N)c(CN2CCN(c3ccc(Cl)cc3)CC2)c1 (stereo not given) | 7.64 | 0.454 | 16 | – |
| CN(C)CCNc1ccc(C#N)c(CN2CCN(c3ccc(Cl)cc3)CC2)c1 | 14.8 | 0.952 | 15 | – |
| Cc1ccc(N(C)Cc2cc(N3CCN(C)CC3)ccc2C#N)cc1 | 82 | – | – | EC50 (Hepatitis C virus [4]): 0.89 µM |
| CN(C)CCN(C)c1ccc(C#N)c(CN2CCN(c3ccc(C#N)cc3)CC2)c1 | 9.05 | 1.87 | 4 | – |
| CN(C)CCN(C)c1ccc(C#N)c(CN2CCN(c3ccc(F)cc3)CC2)c1 | 52.1 | 0.749 | 70 | – |
| Cc1ccc(NCc2cc(N3CCCCC3)ccc2C#N)cc1 | 11.4 | – | – | EC50 (Hepatitis C virus [4]): > 7.41 µM |
| N#Cc1ccc(N2CCNCC2)cc1CN1CCN(c2ccc(Cl)cc2)CC1 | 13.7 | 0.657 | 20 | – |
| N#Cc1ccc(NCc2ccccn2)cc1CN1CCN(c2ccc(Cl)cc2)CC1 | > 200 | 13.7 | > 14 | – |
| CN(C)CCN(C)c1ccc(C(N)=O)c(CN2CCN(c3ccc(Cl)cc3)CC2)c1 | 15.5 | 1.16 | 13 | – |
| Cc1cc(CCCOc2c(C)cc(-c3noc(C(F)(F)F)n3)cc2C)on1 [PLECONARIL] | – | – | – | CC50 [10]: > 1.05 µM; EC50 (Coxsackievirus B3): 0.002 µM; selectivity ratio [11]: > 525 |

| SMILES | CC50 at 96 h [1] [µM] | EC50 (Hepatitis C virus [2]) [µM] | selectivity ratio [3] | other results |
| --- | --- | --- | --- | --- |
| COc1ccc2c(O[C@@H]3C[C@H]4C(=O)N[C@]5(C(=O)NS(=O)(=O)C6CC6)C[C@H]5/C=C/CCCCN(C)C(=O)[C@@H]4C3)cc(-c3nc(C(C)C)cs3)nc2c1C | – | – | – | EC50 (Hepatitis C virus [6]): 0.0092 µM; EC50 (Hepatitis C virus [12]): > 1 µM |
| CN(C)CCN(C)c1ccc(C#N)c(CN2CCN(c3ccc(Br)cc3)CC2)c1 | 13.3 to 15.6 | 0.104 | 128 | Activity (Hepatitis C virus [4]; Hepacivirus hominis): Dose-dependent effect; EC50 (Hepatitis C virus [4]): 0.031 µM; selectivity ratio [7]: 503 |
| CN(C)CCN(C)c1ccc(C#N)cc1CN1CCN(c2ccc(Cl)cc2)CC1 | 14.6 | 1.33 | 11 | – |
| Cc1ccc(NCc2cc(N3CCN(C)CC3)ccc2C#N)cc1 | 37.4 | – | – | EC50 (Hepatitis C virus [4]): 1.62 µM; bioavailability [13]: < 5% |
| CN(C)CCN(C)c1ccc(C#N)c(CN2CCN(c3ccncc3)CC2)c1 | 44.7 | 2.74 | 16 | – |
| CN(C)CCN(C)c1ccc(C#N)c(CN2CCN(c3ccccc3)CC2)c1 | 50.2 | 0.902 | 55 | – |
| CN(C)CCN(C)c1ccc(C#N)c(CN2CCN(Cc3ccc(Cl)cc3)CC2)c1 | 15.6 | 1.05 | 14 | – |
| CN(C)CCN(C)c1ccc(C#N)c(CN2CCC(c3ccc(Cl)cc3)CC2)c1 | 3.75 | 0.142 | 26 | – |
| N#Cc1ccc(N2CCC(N3CCCC3)CC2)cc1CN1CCN(c2ccc(Cl)cc2)CC1 | 13.5 | 0.318 | 42 | – |
| COc1ccc(NCc2cc(N3CCN(C)CC3)ccc2C#N)cc1 | 48.2 | – | – | EC50 (Hepatitis C virus [4]): 2.14 µM |
| CC(C)CCNc1ccc(C#N)c(CN2CCN(c3ccc(Cl)cc3)CC2)c1 | > 200 | 119 | > 1 | – |
| CN(C)CCN(C)c1ccc(C#N)c(CN2CCN(c3ccc(Cl)cc3F)CC2)c1 | 13.2 | 0.205 | 64 | – |
| N#Cc1ccc(OCCN2CCCC2)cc1CN1CCN(c2ccc(Cl)cc2)CC1 | 16.6 | 0.814 | 20 | – |
| CN(C)CCN(C)c1ccc(C#N)c(CN2CCN(c3ccc(N)cc3)CC2)c1 | 55.2 | 6.43 | 8 | – |
| Cc1ccc(N2CCN(Cc3cc(N(C)CCN(C)C)ccc3C#N)CC2)cc1 | 36.2 | 0.399 | 90 | – |
| CC1CN(Cc2cc(N(C)CCN(C)C)ccc2C#N)CCN1c1ccc(Cl)cc1 (stereo not given) | 13.7 | 0.321 | 42 | – |
| N#Cc1ccc(NCCN2CCOCC2)cc1CN1CCN(c2ccc(Cl)cc2)CC1 | 76.3 | 4.69 | 16 | – |
| CN(C)CCN(C)c1ccc(C#N)c(CN(C)c2ccc(Cl)cc2)c1 | 15.5 | 0.506 | 30.6 | EC50 (Hepatitis C virus [4]): 0.18 µM; bioavailability [13]: < 5% |
| Cc1cc(Cl)ccc1N1CCN(Cc2cc(N(C)CCN(C)C)ccc2C#N)CC1 | 10.1 | 0.203 | 49 | – |
| CN(C)c1ccc(C#N)c(CN2CCN(c3ccc(Cl)cc3)CC2)c1 | > 200 | 57.5 | > 3 | – |
| CN(C)CCN(C)c1ccc(C#N)c(CN2CCN(c3ccc([N+](=O)[O-])cc3)CC2)c1 | 12.8 | 0.314 | 40 | – |
| CN(C)CCN(C)c1ccc(C#N)c(CN2CCN(c3ccc(Cl)cc3Cl)CC2)c1 | 9.85 | 0.166 | 59 | – |
| N#Cc1ccc(N2CCNC(=O)C2)cc1CN1CCN(c2ccc(Cl)cc2)CC1 | > 200 | 79.4 | > 2 | – |
| CN1CCN(c2ccc(C#N)c(CN3CCN(c4ccc(Cl)cc4)CC3)c2)CC1 | 16.1 | 0.783 | 20 | – |

Reference: ChEMBL document CHEMBL4613269, “2-((4-Arylpiperazin-1-yl)methyl)benzonitrile Derivatives as Orally Available Inhibitors of Hepatitis C Virus with a Novel Mechanism of Action” (J Med Chem, 2020)
